PAFAH1B3 inh = PAFAH1B3 (human) inhibition; Q15102; recombinant PAFAH1B3, FP-rhodamine probe, fluorescence polarization; inhibition, % at 3.39 µM; actives 0.28% (n = 340,000);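 active = inhibition above the screen-wide average of all tested compounds plus 3 SD, cut at about 25% in these data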;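 also: 0% = enzyme with DMSO only and 100% = wells lacking PAFAH1B3 protein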
PAFAH1B2 FP inh = blocks human PAF acetylhydrolase 1b catalytic subunit 2. P68402. recombinant PAFAH1B2, FP-rhodamine activity probe, fluorescence polarization. inhibition, % at 3.39 µM. actives 1.2% (n = 340,000). AID 492953;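 active = inhibition above the mean of all tested compounds plus 3 SD, cut at about 24% in these data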;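 also: 0% = enzyme with DMSO and 100% = wells lacking PAFAH1B2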
Target sequence (P68402 whole entry, looked up): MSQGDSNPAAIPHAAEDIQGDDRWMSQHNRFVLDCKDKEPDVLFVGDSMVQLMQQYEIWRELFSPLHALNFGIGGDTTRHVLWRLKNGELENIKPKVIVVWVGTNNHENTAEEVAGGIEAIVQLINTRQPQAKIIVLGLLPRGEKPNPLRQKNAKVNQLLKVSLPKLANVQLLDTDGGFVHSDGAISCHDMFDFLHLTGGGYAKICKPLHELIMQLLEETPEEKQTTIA
PAFAH2 inh = inhibitors of human PAFAH2; Q99487; recombinant PAFAH2, FP-rhodamine activity probe, fluorescence polarization; inhibition, % at 3.39 µM; actives 0.99% (n = 340,000);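 active = inhibition above the mean over all tested compounds plus 3 SD, cut at about 30% in these data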;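 also: inhibitors block probe labeling of enzyme so polarization drops; 0% = enzyme with DMSO and 100% = wells lacking PAFAH2 protein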
HTRA1 inh = inhibitors of human serine peptidase HTRA1 | recombinant HTRA1, FP-rhodamine activity-based probe, fluorescence polarization | inhibition, % at 5.96 µM | actives 0.5% (n = 340,000) | Q92743 | AID 504803; in the data active = inhibition above about 36%;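 also: 0% = enzyme with DMSO and 100% = wells lacking enzyme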
pPAFAH inh = pPAFAH (human) enzyme inhibition | Q13093 | recombinant pPAFAH, FP-rhodamine probe fluorescence polarization | inhibition, % at 3.39 µM | actives 1.5% (n = 330,000);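 active = inhibition above the mean inhibition across the screen plus 3 SD, cut at about 25% in these data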;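 also: inhibitors block binding of the rhodamine activity-based probe so polarization drops; 0% = enzyme with DMSO and 100% = wells lacking pPAFAH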
Target sequence (Q13093 whole entry, looked up): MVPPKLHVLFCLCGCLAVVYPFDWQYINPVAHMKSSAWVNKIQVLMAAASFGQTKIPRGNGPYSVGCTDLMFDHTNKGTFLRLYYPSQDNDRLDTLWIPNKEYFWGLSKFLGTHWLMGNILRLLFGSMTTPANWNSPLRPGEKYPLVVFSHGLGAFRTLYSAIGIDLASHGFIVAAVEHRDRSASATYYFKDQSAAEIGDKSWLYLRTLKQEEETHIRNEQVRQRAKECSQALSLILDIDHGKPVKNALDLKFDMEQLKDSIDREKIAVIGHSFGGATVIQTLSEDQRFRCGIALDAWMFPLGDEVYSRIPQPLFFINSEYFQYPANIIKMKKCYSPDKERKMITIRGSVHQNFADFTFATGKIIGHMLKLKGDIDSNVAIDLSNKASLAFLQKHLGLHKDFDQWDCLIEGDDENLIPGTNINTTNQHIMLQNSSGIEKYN
ABHD4 inh = ABHD4 (mouse) inhibition, primary FP screen; purified mABHD4, FP-Rh probe fluorescence polarization; inhibition, % at 8.92 µM; actives 0.54% (n = 370,000); AID 720543;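 active = inhibition exceeding the mean over every tested compound plus 3 SD, cut at about 30% in these data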;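 also: 0% = plate median of compound wells and 100% = S159A mutant with DMSO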
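Assay system: mABHD4 protein; medium: HEPES pH 7.0, NaCl, Pluronic buffer; dosing: 8.92 µM, single dose; schedule: 45 min + 60 min at 25 °C; signal: FP readout, ex 525 nm / em 598 nm; read-out: normalized percent inhibition of probe labeling; repeats: single replicate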
* marks the source's active call; other numbers are inactive results; nt = not tested or not shown. The list is not random: actives were taken first. Their share in the collection is about 2.8%.

SMILES	PAFAH1B3 inh	PAFAH1B2 FP inh	PAFAH2 inh	HTRA1 inh	pPAFAH inh	ABHD4 inh
O=S(=O)(NOCc1ccc(Cl)cc1)c1ccc(Cl)cc1	7	56*	15	-10	29*	-25
O=C(NCc1ccccc1)O[C@H]1CC[C@@]23CCCN2C(=O)CCC[C@H]3C1	nt	nt	nt	nt	nt	0
Cc1cc(Br)ccc1OCCCN1CCC(C(O)(c2ccccc2)c2ccccc2)CC1	nt	nt	nt	nt	nt	20
COC(=O)[C@]12C[C@H](CC(=O)NCCC(C)C)C(=O)N(Cc3ccco3)C1=C[C@H](C(C)C)O[C@@H]2C1CC1	nt	nt	nt	nt	nt	-2
O=[N+]([O-])c1ccc(Cl)c2cccnc12	4	1	-3	1	-6	-7
CC(C)NC(=O)Cn1cnc2c(cnn2-c2ccc(F)cc2)c1=O	13	1	-2	1	2	-1
COc1ccc(CNC(=O)COC(=O)/C=C/c2ccco2)cc1	0	-4	4	-2	5	-2
CC1(OC(=O)c2cnc3ccccc3n2)C(=O)C=C2C=C(C3CC3)OC=C2C1=O (configuration not stated)	nt	nt	nt	nt	50*	nt
CCc1ccc(NC(=O)COC(=O)CC2CCCC2)cc1	6	2	76*	-5	26*	6
Cc1ccc(CSCCNC(=O)CCSc2ccccc2)cc1	0	41*	4	-17	12	-6
N#Cc1ccc(S(=O)(=O)N2CCc3[nH]c4ccc(F)cc4c3C2)cc1	5	38*	8	-6	13	-9
CC(C)(C)c1cc(OC(=O)C2CCCC2)ccc1O	13	92*	4	-9	-3	-12
COc1ccc(NS(=O)(=O)c2ccc(OC)c(NC(=O)CNC(=O)c3ccc(OC)cc3)c2)cc1	-1	2	-8	-6	18	-3
CSc1ccc(C2C(C#N)=C(N)Oc3c2ccc(=O)c2c(C)oc(C)c32)cc1 (configuration not stated)	3	2	24	36	31*	19
CCOc1ccc(S(=O)(=O)NCCC(=O)NCCc2ccc(OCC)c(OCC)c2)cc1	1	0	2	-1	4	6
COc1ccc(C(=O)Nc2nc3ccccc3[nH]2)cc1	9	0	-6	7	2	-6
CCOc1ccc(CCNC(=O)Cc2ccccc2)cc1OCC	nt	nt	nt	nt	nt	7
CCCC1/C(=N/O)CC(c2ccccc2)NC1c1ccccc1 (configuration not stated)	2	5	-1	-9	27*	-12
Cc1ccc(-n2nnnc2SCCNS(=O)(=O)c2ccccc2)cc1C	6	-3	6	-28	29*	-9
CN1CCCC1CCSc1ncccc1-c1nc2ccccc2[nH]1 (configuration not stated)	nt	nt	nt	nt	nt	5
COC(=O)C1CN(C2CCCC2)CCS(=O)(=O)N1Cc1ccc(C(F)(F)F)cc1 (configuration not stated)	nt	nt	nt	nt	nt	-3
Cc1ccc(-n2c(SCC(=O)c3ccccc3Br)nnc2-c2ccncc2)cc1	nt	nt	nt	nt	nt	2
CN(C(=O)COC(=O)c1ccc(Cl)c(S(=O)(=O)N2CCCCCC2)c1)C1CCS(=O)(=O)C1 (configuration not stated)	2	3	4	-1	1	4
CCOc1ccccc1NC(=O)C(=O)CC(=O)c1cccc(OC)c1	0	4	5	6	2	9
Cc1cc(-c2csc(N)n2)c(C)n1Cc1ccco1	3	1	7	27	14	16
SMILES	PAFAH1B3 inh	PAFAH1B2 FP inh	PAFAH2 inh	HTRA1 inh	pPAFAH inh	ABHD4 inh
O=C(O)c1ccc([N+](=O)[O-])c2c1C(=O)c1ccccc1C2=O	15	14	16	16	5	0
Cc1oc2ccc(NS(=O)(=O)c3ccccc3)cc2c1C(=O)Nc1ccccc1	3	8	1	-39	33*	-8
C[C@H]1[C@@H](OC(=O)NCc2ccccc2)CC[C@@]23CCCN2C(=O)CCC[C@@H]13	nt	nt	nt	nt	nt	-1
CCOC(=O)c1c(C)oc2c1c(CN1CCN(CCO)CC1)c(O)c1ccccc12	-2	3	-1	2	nt	17
Cc1c(C#N)c(O)[nH]c(=O)c1N=Nc1ccc(Cl)c(C(=O)O)c1	3	2	-5	5	0	1
COc1cccc(-c2nnc(SCc3cc(C)ccc3C)n2Cc2ccco2)c1	nt	nt	nt	nt	nt	-14
O=C(NC(Cc1ccccc1)C(=O)O)C1CCN(S(=O)(=O)c2cccc(C(F)(F)F)c2)CC1 (configuration not stated)	8	11	-3	1	27*	1
Cc1ccc(NC(=O)COC(=O)CC2CCCC2)cc1F	0	-2	79*	-10	30*	-6
CCCCCn1c(NC(=O)c2ccco2)c(S(=O)(=O)c2ccc(C)cc2)c2nc3ccccc3nc21	57*	30*	42*	-34	11	-6
O=c1[nH]c(SCc2ccc(Cl)cc2)nc2ccccc12	12	26*	-2	-17	8	-4
O=C(O)c1ccccc1C(=O)Nc1cc(C(F)(F)F)ccc1N1CCCC1	5	6	8	-16	30*	-17
Cc1ccc(S(=O)(=O)Nc2ccc(S(=O)(=O)NCC3CCCO3)cc2)cc1 (configuration not stated)	1	43*	1	4	3	0
O=C(CCCCCBr)N1CCC(CC2CC(c3cccc(Br)c3)=NO2)(C(=O)NCC2CCCCC2)CC1 (configuration not stated)	7	2	8	-15	25*	-5
COc1ccc(C(=O)OCCCN(C)C2CN(Cc3cn(Cc4ccc([N+](=O)[O-])cc4)nn3)S(=O)(=O)C2)cc1OC (configuration not stated)	nt	nt	nt	nt	nt	-12
O=C(O)c1cnn(-c2nc(-c3ccc(Br)cc3)cs2)c1C(F)(F)F	13	40*	2	-13	10	-20
O=[N+]([O-])c1cc(C=Nc2cccc3c(O)cccc23)ccc1Cl	nt	nt	nt	nt	25*	nt
NC(=O)CSc1nnc(NC(=O)C23CC4CC(CC(C4)C2)C3)s1	3	28*	8	2	8	nt
COC(=O)[C@]12CCCCC=C1N(Cc1ccc(OC)cc1)C(=O)[C@@H]2CC(=O)NCc1ccccc1	nt	nt	nt	nt	nt	5
COc1cc(/C=C2\SC(=O)N(Cc3ccc(F)cc3)C2=O)cc([N+](=O)[O-])c1O	5	5	29	6	nt	10
CCOc1ccc(N=Cc2ccc([N+](=O)[O-])cc2)c(O)c1	nt	nt	nt	31	nt	35*
C/C=C/C(=O)N1CCC(C(=O)NC2CCCc3ccccc32)CC1 (configuration not stated)	nt	nt	nt	nt	nt	2
COc1ccc(O)c(C(=O)c2cc(SCC(=O)O)c3nc4sc5c(c4c(=O)n3c2)CCCC5)c1	15	1	-5	-22	28*	-22
CN(Cc1ccccc1)C(=O)COC(=O)COc1ccc(C#N)cc1	3	-3	2	3	33*	-13
O=C(O)c1cccc(NC(=O)c2ccc3c(c2)C(=O)N(c2ccccc2)C3=O)c1	9	1	-5	-3	-9	4
O=C(Nc1ccccc1)c1ccc(Br)c(S(=O)(=O)Nc2cccnc2)c1	-11	-2	-6	3	-13	4
CCOc1ccccc1N1CCN(C(=O)c2ccc(S(=O)(=O)Nc3ccccc3)cc2)CC1	12	-1	-6	-4	27*	0
C[C@H](CO)N1C[C@H](C)[C@@H](CN(C)S(=O)(=O)c2ccccc2)Oc2c(NC(=O)Nc3ccc(C(F)(F)F)cc3)cccc2C1=O	-11	26*	-29	-63	12	-35
CCSc1nnc(NC(=O)c2cccc(S(=O)(=O)N(C)c3ccccc3)c2)s1	-2	8	-3	0	1	-11
CC(=O)N1CCCN(C(=O)Cn2cnc3ccccc3c2=O)CC1	nt	nt	nt	nt	nt	-1

Screening data: PubChem BioAssay, The Scripps Research Institute Molecular Screening Center
